Reference: ChEMBL document CHEMBL4402517, “Rational modification of Mannich base-type derivatives as novel antichagasic compounds: Synthesis, in vitro and in vivo evaluation” (Bioorg Med Chem, 2019)

Experiments:
[1] = Genotoxicity in Salmonella typhimurium TA1535 harboring pSK1002 assessed as umu gene induction at 0.008 mg/ml in presence of Sprague-Dawley rat liver S9 fraction metabolic activation by SOS/umu assay relative to control; assay type: toxicity, subcellular; details: salmonella enterica subsp. enterica serovar typhimurium, read-out: FC
Method in brief: (§1)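 umu induction in S. typhimurium TA1535/pSK1002, with or without S9 mix, in 96-well format. β-galactosidase read colorimetrically with ONPG substrate. Output given as relative units and induction factor (IF). The run is valid if positive controls reach IF ≥2. A compound counts as genotoxic at IF ≥2 at a concentration giving ≥80% bacterial survival.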

[2] = Genotoxicity in Salmonella typhimurium TA1535 harboring pSK1002 assessed as survival at 0.125 mg/ml in absence of Sprague-Dawley rat liver S9 fraction metabolic activation by SOS/umu assay relative to control; assay type: toxicity; details: salmonella enterica subsp. enterica serovar typhimurium, read-out: Survival
Method in brief: (§2)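 Survival of S. typhimurium TA1535/pSK1002 exposed to a range of compound concentrations with or without S9 mix in 96-well format. Survival percentage measured as the cytotoxicity arm of the SOS/umu test. Concentrations with survival ≥80% are counted as non-cytotoxic.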

[3] = Genotoxicity in Salmonella typhimurium TA1535 harboring pSK1002 assessed as survival at 0.031 mg/ml in absence of Sprague-Dawley rat liver S9 fraction metabolic activation by SOS/umu assay relative to control; assay type: toxicity; details: salmonella enterica subsp. enterica serovar typhimurium, read-out: Survival; method in brief: as §2
[4] = Genotoxicity in Salmonella typhimurium TA1535 harboring pSK1002 assessed as survival at 0.016 mg/ml in absence of Sprague-Dawley rat liver S9 fraction metabolic activation by SOS/umu assay relative to control; assay type: toxicity; details: salmonella enterica subsp. enterica serovar typhimurium, read-out: Survival; method in brief: as §2
[5] = Genotoxicity in Salmonella typhimurium TA1535 harboring pSK1002 assessed as survival at 0.002 mg/ml in absence of Sprague-Dawley rat liver S9 fraction metabolic activation by SOS/umu assay relative to control; assay type: toxicity; details: salmonella enterica subsp. enterica serovar typhimurium, read-out: Survival
Method in brief: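 Salmonella typhimurium TA1535/pSK1002 was exposed to compounds at several concentrations with or without S9 mix, and bacterial survival % was measured. β-galactosidase induction was measured colorimetrically with ONPG substrate. Genotoxicity was counted where IF ≥ 2 at ≥80% survival; runs were valid if positive controls reached IF ≥ 2.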

[6] = Genotoxicity in Salmonella typhimurium TA1535 harboring pSK1002 assessed as survival at 0.25 mg/ml in presence of Sprague-Dawley rat liver S9 fraction metabolic activation by SOS/umu assay relative to control; assay type: toxicity, subcellular; details: salmonella enterica subsp. enterica serovar typhimurium, read-out: Survival; method in brief: as §2
[7] = Genotoxicity in Salmonella typhimurium TA1535 harboring pSK1002 assessed as survival at 0.125 mg/ml in presence of Sprague-Dawley rat liver S9 fraction metabolic activation by SOS/umu assay relative to control; assay type: toxicity, subcellular; details: salmonella enterica subsp. enterica serovar typhimurium, read-out: Survival; method in brief: as §2
[8] = Genotoxicity in Salmonella typhimurium TA1535 harboring pSK1002 assessed as survival at 0.031 mg/ml in presence of Sprague-Dawley rat liver S9 fraction metabolic activation by SOS/umu assay relative to control; assay type: toxicity, subcellular; details: salmonella enterica subsp. enterica serovar typhimurium, read-out: Survival; method in brief: as §2
[9] = Genotoxicity in Salmonella typhimurium TA1535 harboring pSK1002 assessed as umu gene induction at 0.008 mg/ml in absence of Sprague-Dawley rat liver S9 fraction metabolic activation by SOS/umu assay relative to control; assay type: toxicity; details: salmonella enterica subsp. enterica serovar typhimurium, read-out: FC; method in brief: as §1
[10] = Genotoxicity in Salmonella typhimurium TA1535 harboring pSK1002 assessed as umu gene induction at 0.004 mg/ml in absence of Sprague-Dawley rat liver S9 fraction metabolic activation by SOS/umu assay relative to control; assay type: toxicity; details: salmonella enterica subsp. enterica serovar typhimurium, read-out: FC; method in brief: as §1
[11] = Genotoxicity in Salmonella typhimurium TA1535 harboring pSK1002 assessed as umu gene induction at 0.001 mg/ml in absence of Sprague-Dawley rat liver S9 fraction metabolic activation by SOS/umu assay relative to control; assay type: toxicity; details: salmonella enterica subsp. enterica serovar typhimurium, read-out: FC; method in brief: as §1
[12] = Genotoxicity in Salmonella typhimurium TA1535 harboring pSK1002 assessed as umu gene induction at 0.5 mg/ml in presence of Sprague-Dawley rat liver S9 fraction metabolic activation by SOS/umu assay relative to control; assay type: toxicity, subcellular; details: salmonella enterica subsp. enterica serovar typhimurium, read-out: FC; method in brief: as §1
[13] = Genotoxicity in Salmonella typhimurium TA1535 harboring pSK1002 assessed as umu gene induction at 0.125 mg/ml in presence of Sprague-Dawley rat liver S9 fraction metabolic activation by SOS/umu assay relative to control; assay type: toxicity, subcellular; details: salmonella enterica subsp. enterica serovar typhimurium, read-out: FC; method in brief: as §1
[14] = Genotoxicity in Salmonella typhimurium TA1535 harboring pSK1002 assessed as umu gene induction at 0.002 mg/ml in presence of Sprague-Dawley rat liver S9 fraction metabolic activation by SOS/umu assay relative to control; assay type: toxicity, subcellular; details: salmonella enterica subsp. enterica serovar typhimurium, read-out: FC; method in brief: as §1
[15] = Genotoxicity in Salmonella typhimurium TA1535 harboring pSK1002 assessed as umu gene induction at 0.001 mg/ml in presence of Sprague-Dawley rat liver S9 fraction metabolic activation by SOS/umu assay relative to control; assay type: toxicity, subcellular; details: salmonella enterica subsp. enterica serovar typhimurium, read-out: FC; method in brief: as §1
[16] = (§3) Toxicity in BALB/c mouse infected with Trypanosoma cruzi MHOM/Pe/2011/Arequipa;DTU 5 bloodstream trypomastigote assessed as change in serum alanine aminotransferase level in acute phase at 20 mg/kg/day, po administered for 5 consecutive days starting from day 8 post infection and measured on day 100 post infection by biochemical analysis relative to control; assay type: organism-based; details: in vivo
Method in brief: (§4)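 Female BALB/c mice (10–12 weeks, 14–20 g; groups of three) were infected i.p. with 5 × 10^5 Arequipa bloodstream trypomastigotes. Dosing was oral at 20 mg/kg/day for 5 days, from day 8 pi (acute) or day 70 pi (chronic), as a 2 mg/ml suspension in 5% DMSO/0.5% HPMC; controls received vehicle. Cyclophosphamide 200 mg/kg i.p. was given at day 80 pi. Serum was collected 2 days post-treatment and at necropsy by cardiac puncture and compared with infected untreated controls.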

[17] = (§5) Toxicity in BALB/c mouse infected with Trypanosoma cruzi MHOM/Pe/2011/Arequipa;DTU 5 bloodstream trypomastigote assessed as decrease in serum aspartate aminotransferase level in chronic phase at 20 mg/kg/day, po administered for 5 consecutive days starting from day 70 post infection and measured at day 76 post infection relative to control; assay type: organism-based; set-up: scale not given: the % may be the effect or the level left; details: in vivo; method in brief: as §4
[18] = as §5, with “as change” for “as decrease”, “infection” for “infection and”, “measured on” for “measured at”, “day 100” for “day 76”; assay type: organism-based; details: in vivo; method in brief: as §4
[19] = as §3, with “as increase” for “as change”, “serum total bilirubin” for “serum alanine aminotransferase”, “measured at” for “measured on”, “day 14” for “day 100”; assay type: organism-based; details: in vivo; method in brief: as §4
[20] = Genotoxicity in Salmonella typhimurium TA1535 harboring pSK1002 assessed as survival at 0.25 mg/ml in absence of Sprague-Dawley rat liver S9 fraction metabolic activation after by SOS/umu assay relative to control; assay type: toxicity; details: salmonella enterica subsp. enterica serovar typhimurium, read-out: Survival; method in brief: as §2
[21] = as §3, with “decrease” for “change”, “urea” for “alanine aminotransferase”; assay type: organism-based; set-up: scale not given: the % may be the effect or the level left; details: in vivo; method in brief: as §4
[22] = Toxicity in BALB/c mouse infected with Trypanosoma cruzi MHOM/Pe/2011/Arequipa;DTU 5 bloodstream trypomastigote assessed as decrease in serum total bilirubin level in chronic phase at 20 mg/kg/day administered for 5 consecutive days starting from […] post infection and measured after 2 days of treatment by biochemical analysis (reference value: 0.25 mg/dl ); assay type: organism-based; set-up: scale not given: the % may be the effect or the level left; details: in vivo, 48 h

| Compound | fold induction at 0.008 mg/ml [1] | viability at 0.125 mg/ml [2] [%] | viability at 0.031 mg/ml [3] [%] | viability at 0.016 mg/ml [4] [%] | viability at 0.002 mg/ml [5] [%] | viability at 0.25 mg/ml [6] [%] | viability at 0.125 mg/ml [7] [%] | viability at 0.031 mg/ml [8] [%] | fold induction at 0.008 mg/ml [9] | fold induction at 0.004 mg/ml [10] | fold induction at 0.001 mg/ml [11] | fold induction at 0.5 mg/ml [12] | fold induction at 0.125 mg/ml [13] | fold induction at 0.002 mg/ml [14] | fold induction at 0.001 mg/ml [15] | Activity [16] [%] | Activity [17] | Activity [18] [%] | Activity [19] | viability at 0.25 mg/ml [20] [%] | also measured |
| --- | --- | --- | --- | --- | --- | --- | --- | --- | --- | --- | --- | --- | --- | --- | --- | --- | --- | --- | --- | --- | --- |
| O=C(CCN1CCN(c2ccc(C(F)(F)F)cc2)CC1)c1ccc(O)cc1 | 0.83 | 122 | 112 | 127 | 116 | 140 | 138 | 107 | 0.75 | 0.69 | 0.91 | 0.74 | 0.63 | 0.89 | 0.82 | > 10 | <= 10% | > 10 | > 40% | 149 |  |
| O=C(Cn1ccnc1[N+](=O)[O-])NCc1ccccc1 [BENZNIDAZOLE] |  |  |  |  |  |  |  |  |  |  |  |  |  |  |  | > 10 |  | > 10 |  |  | Activity [21]: <= 20%; Activity [22]: <= 10% |
| O=C(CCN1CCN(c2ccc(Cl)cc2)CC1)c1ccc(O)cc1 | 0.77 | 198 | 107 | 130 | 109 | 138 | 113 | 102 | 0.71 | 0.68 | 0.83 | 0.46 | 0.84 | 0.74 | 0.76 |  | <= 10% |  | <= 10% | 152 | Activity [21]: <= 10%; Activity [22]: <= 10% |
